For two compounds, Activity and inhibition results are on record in ChEMBL document CHEMBL3351270, “Curcumolide, a unique sesquiterpenoid with anti-inflammatory properties from Curcuma wenyujin” (Bioorg Med Chem Lett, 2015).

Data set [1] relates to RAW264.7. Description: Cytotoxicity against mouse RAW264.7 cells assessed as cell viability at 0.01 to 100 uM after 24 hrs by MTT assay. Particulars: raw264.7, 24 h. The class given is cell-based. An outline of the steps:
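Viability of RAW 264.7 cells measured by MTT after 24 h exposure to compound at 0.01–100 µM.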
(In general: Formazan colour is commonly taken as a measure of viable cells.)

For data set [2], the system named is RAW264.7. Nature of the data set: Antiinflammatory activity in mouse RAW264.7 cells assessed as inhibition of LPS-induced increase in TNF-alpha level incubated for 2 hrs prior to LPS challenge measured after 22 hrs by ELISA. The class given is functional, cell-based. In outline:
(§1)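 RAW 264.7 macrophages pretreated 2 h with compound (0–20 µM) or 10 µM hydrocortisone as positive control, then exposed to LPS for a further 22 h. TNF-α, IL-1β and IL-6 in culture medium determined by ELISA. Means ± SEM from four independent experiments.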

Data set [3] has as its system RAW264.7. Nature of the data set: Antiinflammatory activity in mouse RAW264.7 cells assessed as inhibition of LPS-induced increase in IL-6 level incubated for 2 hrs prior to LPS challenge measured after 22 hrs by ELISA. Format: functional, cell-based. An outline of the steps:
as §1

The test system of data set [4] is RAW264.7. Nature of the data set: Antiinflammatory activity in mouse RAW264.7 cells assessed as inhibition of LPS-induced increase in IL-1beta level incubated for 2 hrs prior to LPS challenge measured after 22 hrs by ELISA. Format: functional, cell-based. An outline of the steps:
as §1
For orientation: In an ELISA, binding on a coated surface is turned into a signal by an enzyme label.

The subject of data set [5] is RAW264.7. Description: Antiinflammatory activity in mouse RAW264.7 cells assessed as inhibition of LPS-induced increase in TNF-alpha level at 10 uM incubated for 2 hrs prior to LPS challenge measured after 22 hrs by ELISA relative to control. The class given is functional. An outline of the steps:
as §1

Data set [6] concerns RAW264.7. Description: Antiinflammatory activity in mouse RAW264.7 cells assessed as inhibition of LPS-induced increase in IL-6 level at 10 uM incubated for 2 hrs prior to LPS challenge measured after 22 hrs by ELISA relative to control. The class given is functional. In outline:
as §1

The subject of data set [7] is RAW264.7. Description: Antiinflammatory activity in mouse RAW264.7 cells assessed as inhibition of LPS-induced increase in IL-1beta level at 10 uM incubated for 2 hrs prior to LPS challenge measured after 22 hrs by ELISA relative to control. Format: functional. In outline:
as §1

Data set [8] deals with RAW264.7. Nature of the data set: Antiinflammatory activity in mouse RAW264.7 cells assessed as inhibition of LPS-induced increase in TNF-alpha level at 20 uM incubated for 2 hrs prior to LPS challenge measured after 22 hrs by ELISA relative to control. Format: functional. An outline of the steps:
as §1

In data set [9] the test system is RAW264.7. Nature of the data set: Antiinflammatory activity in mouse RAW264.7 cells assessed as inhibition of LPS-induced increase in IL-6 level at 20 uM incubated for 2 hrs prior to LPS challenge measured after 22 hrs by ELISA relative to control. Format: functional. In outline:
as §1

Data set [10] has as its system RAW264.7. Nature of the data set: Antiinflammatory activity in mouse RAW264.7 cells assessed as inhibition of LPS-induced increase in IL-1beta level at 20 uM incubated for 2 hrs prior to LPS challenge measured after 22 hrs by ELISA relative to control. The class given is functional. An outline of the steps:
as §1

Data set [11] concerns RAW264.7. Description: Antiinflammatory activity in mouse RAW264.7 cells assessed as inhibition of LPS-induced nitric oxide production incubated for 2 hrs prior to LPS challenge measured after 22 hrs relative to vehicle-treated control. Format: functional, cell-based. An outline of the steps:
(§2)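 Cells treated 2 h with compound (0–20 µM) or 10 µM hydrocortisone, followed by LPS for a further 22 h. NO production estimated as nitrite in culture medium by Griess reaction. Inhibition expressed as blocked ratio. Means ± SEM, four independent experiments.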

Data set [12] deals with RAW264.7. Nature of the data set: Antiinflammatory activity in mouse RAW264.7 cells assessed as inhibition of LPS-induced nitric oxide production at 2 uM incubated for 2 hrs prior to LPS challenge measured after 22 hrs relative to vehicle-treated control. The class given is functional. In outline:
as §2

For data set [13], the system named is RAW264.7. Description: Antiinflammatory activity in mouse RAW264.7 cells assessed as inhibition of LPS-induced nitric oxide production at 10 uM incubated for 2 hrs prior to LPS challenge measured after 22 hrs relative to vehicle-treated control. Format: functional. An outline of the steps: as §2
Data set [14] deals with RAW264.7. Description: Antiinflammatory activity in mouse RAW264.7 cells assessed as inhibition of LPS-induced nitric oxide production at 20 uM incubated for 2 hrs prior to LPS challenge measured after 22 hrs relative to vehicle-treated control. The class given is functional. In outline:
as §2

The test system of data set [15] is RAW264.7. Nature of the data set: Antiinflammatory activity in mouse RAW264.7 cells assessed as inhibition of LPS-induced ROS generation incubated for 2 hrs prior to LPS challenge measured after 22 hrs by spectrophotometry relative to vehicle-treated control. The class given is functional, cell-based. An outline of the steps:
(§3)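 Compound (0–20 µM) applied to RAW 264.7 cells for 2 h, then LPS added for a further 22 h. Cells harvested, loaded with 10 µM DCFH-DA for 20 min, washed twice with cold PBS. Intracellular ROS read as arbitrary fluorescence units. Means ± SEM, four independent experiments.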

For data set [16], the system named is RAW264.7. Description: Antiinflammatory activity in mouse RAW264.7 cells assessed as inhibition of LPS-induced ROS generation at 10 uM incubated for 2 hrs prior to LPS challenge measured after 22 hrs by spectrophotometry relative to vehicle-treated control. Format: functional. In outline:
as §3

In data set [17] the test system is RAW264.7. Description: Antiinflammatory activity in mouse RAW264.7 cells assessed as inhibition of LPS-induced ROS generation at 20 uM incubated for 2 hrs prior to LPS challenge measured after 22 hrs by spectrophotometry relative to vehicle-treated control. Format: functional. An outline of the steps:
as §3

In data set [18] the target is Transcription factor p65 (Mus musculus) (UniProt Q04207). Description: Antiinflammatory activity in mouse RAW264.7 cells assessed as inhibition of LPS-induced NF-kappaB p65 subunit nuclear translocation at 20 uM incubated for 1 hr prior to LPS challenge measured after 30 mins by immunofluorescence assay relative to vehicle-treated control. Format: cell-based. In outline:
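Immunofluorescence: RAW 264.7 cells pretreated with 20 µM compound for 1 h, then LPS for 30 min. p65 subunit localization (cytoplasm vs nucleus) imaged by fluorescence microscopy.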

The target is the same in data set [19]. Description: Antiinflammatory activity in mouse RAW264.7 cells assessed as inhibition of LPS-induced DNA binding activity of NF-kappaB p65 incubated for 1 hr prior to LPS challenge measured after 30 mins by ELISA relative to vehicle-treated control. Format: cell-based. An outline of the steps:
(§4)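 RAW264.7 cells preincubated with compound (0–20 µM) for 1 h, then stimulated with LPS for 30 min. NF-κB p65 DNA-binding activity quantified by ELISA-based TransAM p65 transcription factor kit. Means ± SEM of three independent experiments. LPS given at 0.5 µg/mL.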

Data set [20] has the same target. Description: Antiinflammatory activity in mouse RAW264.7 cells assessed as inhibition of LPS-induced DNA binding activity of NF-kappaB p65 at 2 uM incubated for 1 hr prior to LPS challenge measured after 30 mins by ELISA relative to vehicle-treated control. The class given is cell-based. An outline of the steps:
as §4

For data set [21] the target is unchanged. Nature of the data set: Antiinflammatory activity in mouse RAW264.7 cells assessed as inhibition of LPS-induced DNA binding activity of NF-kappaB p65 at 10 uM incubated for 1 hr prior to LPS challenge measured after 30 mins by ELISA relative to vehicle-treated control. Format: cell-based. An outline of the steps: as §4
Data set [22] has the same target. Description: Antiinflammatory activity in mouse RAW264.7 cells assessed as inhibition of LPS-induced DNA binding activity of NF-kappaB p65 at 20 uM incubated for 1 hr prior to LPS challenge measured after 30 mins by ELISA relative to vehicle-treated control. The class given is cell-based. In outline: as §4

Calls of active or inactive are those of the source. No cut-off for these calls is given here.

Chain of Transcription factor p65 (Mus musculus) (Q04207 whole entry): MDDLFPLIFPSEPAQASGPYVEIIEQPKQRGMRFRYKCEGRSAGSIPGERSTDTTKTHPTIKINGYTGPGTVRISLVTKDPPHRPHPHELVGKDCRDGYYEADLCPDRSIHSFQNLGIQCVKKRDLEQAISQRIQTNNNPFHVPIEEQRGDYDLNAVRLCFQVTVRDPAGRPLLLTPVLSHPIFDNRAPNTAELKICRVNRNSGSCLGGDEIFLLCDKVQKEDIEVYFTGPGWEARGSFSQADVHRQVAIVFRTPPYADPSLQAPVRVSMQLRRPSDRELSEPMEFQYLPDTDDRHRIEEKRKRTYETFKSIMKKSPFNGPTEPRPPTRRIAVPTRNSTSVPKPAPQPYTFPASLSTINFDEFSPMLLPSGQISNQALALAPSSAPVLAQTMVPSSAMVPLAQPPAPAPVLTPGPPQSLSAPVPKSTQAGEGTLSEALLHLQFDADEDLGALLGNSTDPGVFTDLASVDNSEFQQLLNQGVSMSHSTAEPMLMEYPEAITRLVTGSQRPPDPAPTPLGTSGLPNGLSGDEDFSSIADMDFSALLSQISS

Consider `CC1=C[C@]2(C(C)(C)O)C[C@]3(OC2=O)[C@@H](C)CC[C@@H]13`, for which the Activity result in the data set with RAW264.7 [1] is given as “Non-toxic”. The inhibition result (in the data set on RAW264.7 [2]; with RAW264.7 [3]; in the data set on RAW264.7 [4]; in the data set with RAW264.7 [11]; with RAW264.7 [15]; in data set [19]) was “Dose-dependent effect” throughout. Further, the inhibition (usually the change of the read-out against control, counted positive when it falls) in [20] amounted to 36.5%; in [21], 51.3%; in data set [22], 68%. The inhibition at 10 µM in the data set with RAW264.7 [5] is 37.6%; in the data set on RAW264.7 [6], 37.3%; in the data set on RAW264.7 [7], 27.9%; in the data set on RAW264.7 [13], 53.9%; in the data set on RAW264.7 [16], 57.9%. For the same compound, the inhibition at 20 µM in the data set on RAW264.7 [8] was determined as 55.4%; in the data set with RAW264.7 [9], 78.3%; with RAW264.7 [10], 68%; with RAW264.7 [14], 71%; in the data set with RAW264.7 [17], 82.3%. In the data set with RAW264.7 [12], the inhibition at 2 µM stood at 25.1%. Besides, the inhibition result in [18] is “Active”.

Consider `C[C@]12CCC(=O)C=C1CC[C@@H]1[C@@H]2[C@@H](O)C[C@@]2(C)[C@H]1CC[C@]2(O)C(=O)CO`, for which the inhibition entry with RAW264.7 [5], with RAW264.7 [6], in the data set with RAW264.7 [7] and in the data set on RAW264.7 [13] was “Active” each time.
